Here are results for 20 compounds from ChEMBL document CHEMBL1165925, “Identification of new non-carboxylic acid containing inhibitors of aldose reductase” (Bioorg Med Chem, 2010).

The target of the first assay is Aldo-keto reductase family 1 member B1 (Bos taurus) (UniProt P16116). Nature of the assay: Inhibition of bovine lens aldose reductase at 25 uM. The method in brief: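 Bovine lens enzyme was purified by DE-52 and Matrex Orange A chromatography. Assay used glyceraldehyde as substrate in 0.25 M sodium phosphate pH 6.8, with 0.38 M ammonium sulfate, 0.11 mM NADPH and 0.5 mM EDTA. Inhibitor was added in DMSO, final 1% v/v. Read-out is NADPH oxidation, given as percent inhibition at a single concentration.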
In the case of `O=C1S/C(=C\c2cccc3ccccc23)C(=O)N1CC(O)(O)C(F)(F)F`, the inhibition (commonly the change of the read-out against control, counted positive when it falls) is 52%.

`O=C1S/C(=C\c2ccc(-c3ccccc3)cc2)C(=O)N1CC(=O)C(F)(F)F`: the inhibition amounted to 45%.

The compound `O=C1S/C(=C\c2cccc(Oc3ccccc3)c2)C(=O)N1CC(=O)C(F)(F)F` yielded an inhibition of 64%.

In turn, `O=C1S/C(=C\c2cccc3ccccc23)C(=O)N1CC(=O)C(F)(F)F` registered an inhibition of 52%.

On to `O=C1S/C(=C\c2ccc3ccccc3c2)C(=O)N1CC(=O)C(F)(F)F`, for which the inhibition is 59%.

For the compound `O=C1S/C(=C\c2ccc3ccccc3c2)C(=O)N1CC(O)(O)C(F)(F)F`, the inhibition was 59%.

Turning to `O=C1S/C(=C\c2cccc(Oc3ccccc3)c2)C(=O)N1CC(O)(O)C(F)(F)F`, the inhibition was determined as 64%.

For `O=C1S/C(=C\c2ccc(-c3ccccc3)cc2)C(=O)N1CC(O)(O)C(F)(F)F`, the inhibition is 45%.

Another assay concerns the target Aldo-keto reductase family 1 member B1 (Bos taurus, UniProt P16116). Nature of the assay: Inhibition of bovine lens aldose reductase. The method in brief: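 Enzyme purified from bovine lens by DE-52 ion exchange then Matrex Orange A affinity chromatography (0.93 U/mg) and kept at 4 °C in 10 mM sodium phosphate pH 7.0 with 2 mM DTT. At least five inhibitor concentrations (20–80% inhibition), each tested at least in triplicate. IC50 from one-site competition nonlinear fit; 95% CL.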
For `COc1cccc(/C=C2\SC(=O)N(CC(O)(O)C(F)(F)F)C2=O)c1`, the IC50 – broadly, the concentration that gives 50% inhibition – came to 23.3 µM.

For the compound `COc1ccc(/C=C2\SC(=O)N(CC(O)(O)C(F)(F)F)C2=O)cc1`, it took 17.4 µM to reach half-maximal inhibition (IC50).

Regarding `O=C1S/C(=C\c2ccc(OCc3ccccc3)cc2)C(=O)N1CC(=O)C(F)(F)F`, the IC50 is greater than 9 µM.

`O=C1S/C(=C\c2ccc(Oc3ccccc3)cc2)C(=O)N1CC(=O)C(F)(F)F` yielded an IC50 of 8.3 µM.

Compound `O=C1S/C(=C\c2ccc(Oc3ccccc3)cc2)C(=O)N1CC(O)(O)C(F)(F)F` gave an IC50 of 8.3 µM. This counts as single-digit micromolar.

Regarding `COc1cccc(/C=C2\SC(=O)N(CC(=O)C(F)(F)F)C2=O)c1`, 23.3 µM corresponded to half-maximal inhibition (IC50).

Compound `O=C1S/C(=C\c2cccc(O)c2)C(=O)N1CC(=O)C(F)(F)F` gave an IC50 of 12.3 µM.

`O=C1S/C(=C\c2ccc(O)cc2)C(=O)N1CC(=O)C(F)(F)F` came in with an IC50 of 3 µM.

On to `O=C1S/C(=C\c2ccc(OCc3ccccc3)cc2)C(=O)N1CC(O)(O)C(F)(F)F`, for which the IC50 was greater than 9 µM.

`O=C1S/C(=C\c2ccc(O)cc2)C(=O)N1CC(O)(O)C(F)(F)F` came in with an IC50 of 3 µM.

In turn, `O=C1S/C(=C\c2cccc(O)c2)C(=O)N1CC(O)(O)C(F)(F)F` yielded an IC50 of 12.3 µM.

`COc1ccc(/C=C2\SC(=O)N(CC(=O)C(F)(F)F)C2=O)cc1` had an IC50 of 17.4 µM.
